Assay results as given in ChEMBL document CHEMBL4257465, “Strigolactones: a plant phytohormone as novel anti-inflammatory agents” (Medchemcomm, 2018).

Legend:
RAW264.7 [1] = experiment: Antiinflammatory activity in LPS-induced mouse RAW264.7 cells assessed as TNFalpha levels at 1.25 uM pretreated for 2 hrs followed by LPS stimulation and measured after 12 hrs by ELISA (reference value: 5313.7 +/- 420.9 pg/ml); format: functional
RAW264.7 [2] = experiment: Antiinflammatory activity in LPS-induced mouse RAW264.7 cells assessed as TNFalpha levels at 10 uM pretreated for 2 hrs followed by LPS stimulation and measured after 12 hrs by ELISA (reference value: 5313.7 +/- 420.9 pg/ml); format: functional
Procedure, shortened: (§1)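 RAW264.7 murine macrophages (DMEM, 10% serum, 37 °C, 5% CO2) seeded at 5 × 10^5 cells per well, pretreated 2 h with compound at 10, 5, 2.5 or 1.25 μM (DMSO 0.1% v/v), then LPS (E. coli 0127:B8) 100 ng mL−1 added. Supernatant TNF-α or IL-6 read by mouse ELISA kit after 6, 12 and 24 h. Mean ± SD, n = 3, three independent experiments.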

RAW264.7 [3] = experiment: Antiinflammatory activity in LPS-induced mouse RAW264.7 cells assessed as IL-6 levels at 5 uM pretreated for 2 hrs followed by LPS stimulation and measured after 12 hrs by ELISA (reference value: 1394 +/- 62.6 pg/ml); format: functional; procedure, shortened: as §1
RAW264.7 [4] = experiment: Antiinflammatory activity in LPS-induced mouse RAW264.7 cells assessed as TNFalpha levels at 2.5 uM pretreated for 2 hrs followed by LPS stimulation and measured after 12 hrs by ELISA (reference value: 5313.7 +/- 420.9 pg/ml); format: functional
RAW264.7 [5] = experiment: Antiinflammatory activity in LPS-induced mouse RAW264.7 cells assessed as TNFalpha levels at 10 uM pretreated for 2 hrs followed by LPS stimulation and measured after 6 hrs by ELISA (reference value: 4377.1 +/- 318.6 pg/ml); format: functional; procedure, shortened: as §1
RAW264.7 [6] = experiment: Antiinflammatory activity in LPS-induced mouse RAW264.7 cells assessed as IL-6 levels at 10 uM pretreated for 2 hrs followed by LPS stimulation and measured after 6 hrs by ELISA (reference value: 472.3 +/- 25.8 pg/ml); format: functional; procedure, shortened: as §1
RAW264.7 [7] = experiment: Antiinflammatory activity in mouse RAW264.7 cells assessed as inhibition of LPS-induced NO production pretreated for 2 hrs followed by LPS stimulation measured after 24 hrs by Griess assay; format: functional, cell-based
Procedure, shortened: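 RAW264.7 murine macrophages (DMEM, 10% serum, 37 °C, 5% CO2) seeded at 5 × 10^4 cells/well and cultured 18 h. Compounds tested at 1–100 μM (DMSO 0.1% v/v), with LPS (E. coli 0127:B8) at 100 ng mL−1. Supernatant nitrite read with Griess reagent (10 min, room temperature, OD540).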

RAW264.7 [8] = experiment: Antiinflammatory activity in LPS-induced mouse RAW264.7 cells assessed as IL-6 levels at 2.5 uM pretreated for 2 hrs followed by LPS stimulation and measured after 24 hrs by ELISA (reference value: 1966.6 +/- 102.3 pg/ml); format: functional; procedure, shortened: as §1
RAW264.7 [9] = experiment: Antiinflammatory activity in LPS-induced mouse RAW264.7 cells assessed as IL-6 levels at 10 uM pretreated for 2 hrs followed by LPS stimulation and measured after 24 hrs by ELISA (reference value: 1966.6 +/- 102.3 pg/ml); format: functional; procedure, shortened: as §1
[10] = target: Transcription factor p65 (Mus musculus) (UniProt Q04207); experiment: Inhibition of LPS-induced NFkappaB p65 phosphorylation in mouse RAW264.7 cells after 4 hrs by Western blot analysis; format: cell-based
Procedure, shortened: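 RAW264.7 cells at 2 × 10^6 per well given fresh medium with compound (10, 5, 2.5, 1.25 μM) plus LPS 500 ng mL−1 for 4 h. Lysed in IP buffer with 1 mM PMSF, protein by BCA. Run on 12.5% SDS-PAGE and blotted. Phospho and total ERK1/2 (Thr202/Tyr204), p38 (Thr180/Tyr182), IκBα (Ser32/36) and NF-κB p65 detected by ECL. Mean ± SD, n = 3.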

RAW264.7 [11] = experiment: Antiinflammatory activity in LPS-induced mouse RAW264.7 cells assessed as TNFalpha levels at 10 uM pretreated for 2 hrs followed by LPS stimulation and measured after 24 hrs by ELISA (reference value: 9653.7 +/- 377.3 pg/ml); format: functional; procedure, shortened: as §1
RAW264.7 [12] = experiment: Antiinflammatory activity in LPS-induced mouse RAW264.7 cells assessed as TNFalpha levels at 5 uM pretreated for 2 hrs followed by LPS stimulation and measured after 12 hrs by ELISA (reference value: 5313.7 +/- 420.9 pg/ml); format: functional; procedure, shortened: as §1
RAW264.7 [13] = experiment: Antiinflammatory activity in LPS-induced mouse RAW264.7 cells assessed as IL-6 levels at 1.25 uM pretreated for 2 hrs followed by LPS stimulation and measured after 12 hrs by ELISA (reference value: 1394 +/- 62.6 pg/ml); format: functional; procedure, shortened: as §1
RAW264.7 [14] = experiment: Antiinflammatory activity in LPS-induced mouse RAW264.7 cells assessed as IL-6 levels at 5 uM pretreated for 2 hrs followed by LPS stimulation and measured after 6 hrs by ELISA (reference value: 472.3 +/- 25.8 pg/ml); format: functional; procedure, shortened: as §1

Transcription factor p65 (Mus musculus), sequence (Q04207 whole entry): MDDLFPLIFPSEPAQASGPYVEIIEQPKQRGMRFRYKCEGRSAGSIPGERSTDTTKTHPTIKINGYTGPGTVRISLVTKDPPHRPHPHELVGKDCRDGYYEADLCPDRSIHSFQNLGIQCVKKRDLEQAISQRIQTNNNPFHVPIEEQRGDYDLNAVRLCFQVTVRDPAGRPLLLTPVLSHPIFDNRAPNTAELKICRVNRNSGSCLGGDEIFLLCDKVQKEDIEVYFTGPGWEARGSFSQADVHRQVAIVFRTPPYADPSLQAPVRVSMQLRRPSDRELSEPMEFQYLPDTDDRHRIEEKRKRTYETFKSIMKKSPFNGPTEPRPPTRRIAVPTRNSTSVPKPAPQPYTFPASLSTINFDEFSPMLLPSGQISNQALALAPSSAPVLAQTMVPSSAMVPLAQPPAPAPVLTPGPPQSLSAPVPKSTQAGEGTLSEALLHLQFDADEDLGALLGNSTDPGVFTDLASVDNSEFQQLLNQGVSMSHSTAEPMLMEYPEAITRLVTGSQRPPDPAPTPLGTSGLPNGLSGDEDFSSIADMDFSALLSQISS

With `CC1=C[C@H](O/C=C2/C(=O)O[C@@H]3c4ccccc4C[C@H]23)OC1=O` the Activity (RAW264.7 [1]) was 5303.7 pg/mL, the Activity (RAW264.7 [2]) was 4685.5 pg/mL and the Activity (RAW264.7 [3]) was 1090.7 pg/mL. The Activity (RAW264.7 [4]) was 5186.9 pg/mL, the Activity (RAW264.7 [5]) was 3862.3 pg/mL and the Activity (RAW264.7 [6]) was 302.3 pg/mL. The IC50 (RAW264.7 [7]) was 3.14 µM, the Activity (RAW264.7 [8]) was 1729.3 pg/mL and the Activity (RAW264.7 [9]) was 1002.2 pg/mL. For the same compound, the inhibition [10] was “Dose-dependent effect”, the Activity (RAW264.7 [11]) was 8660.7 pg/mL and the Activity (RAW264.7 [12]) was 5036.1 pg/mL. For the same compound, the Activity (RAW264.7 [13]) was 1351.9 pg/mL and the Activity (RAW264.7 [14]) was 387.1 pg/mL.

Compound `CC1=C[C@@H](O/C=C2/C(=O)O[C@H]3c4ccccc4C[C@@H]23)OC1=O` has an Activity (RAW264.7 [1]) of 5319.6 pg/mL, an Activity (RAW264.7 [2]) of 4721.3 pg/mL and an Activity (RAW264.7 [3]) of 1177 pg/mL. The Activity (RAW264.7 [4]) was 5212.4 pg/mL, the Activity (RAW264.7 [5]) was 3927.4 pg/mL and the Activity (RAW264.7 [6]) was 340.6 pg/mL. For the same compound, the IC50 (RAW264.7 [7]) was 3.51 µM, the Activity (RAW264.7 [8]) was 1787.6 pg/mL and the Activity (RAW264.7 [9]) was 1061.3 pg/mL. For the same compound, the inhibition [10] was “Dose-dependent effect”, the Activity (RAW264.7 [11]) was 8796.7 pg/mL and the Activity (RAW264.7 [12]) was 5079.1 pg/mL. The Activity (RAW264.7 [13]) was 1374.3 pg/mL and the Activity (RAW264.7 [14]) was 410.3 pg/mL.
